Experimental findings from PubChem BioAssay are described below.

Activity calls are given as the source filed them.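 Rule for the calls, unless noted: active = inhibition of the reporter signal at or above 50%; inactive = inhibition below 50%.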

Test [1] is described as follows: inhibitors of TNFa-induced NFkB p65 translocation, primary screen, imaging, HUVEC, MLSMR starter and 10KST1 sets (AID 438;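 active = inhibition above 20% together with a positive visual image hit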;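 note: compound added about 3h40 before a 20 min TNFalpha stimulation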;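 for inhibition: signal is the nuclear over cytoplasmic p65 intensity ratio per well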). The conditions noted are these: HUVEC TNFa-induced p65 nuclear translocation; cell count: measured here: nuclei count (cytotoxicity indicator), at 2.08 µM; inhibition: at 2 µM, stronger effect = higher value, 0% TNFa-plus-vehicle, 100% no-TNFa wells.
Test [2] in a line: inhibitors of mutant huntingtin aggregation, primary screen, imaging, exon1htt(103Q)mCFP cells, high-content imaging (AID 483;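 active = visual image review flags a hit and inhibition of aggregation exceeds 20%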;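 note: compound exposure lasted 3 days before fixation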;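 for nuclei count: percent of the per-plate median nuclei count of sample wells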). The conditions noted are these: exon1htt(103Q)mCFP cell line, aggregate imaging, at 2 µM; inhibition of aggregation: stronger effect = higher value; nuclei count: measured here: cell count, toxicity.
Test [3] can be described thus: inhibitors of E-selectin induction by TNFa, primary screen, imaging, HUVEC, immunofluorescence, MLSMR starter and 10KST1 sets (AID 487;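 active = visually confirmed hit in the image check and inhibition above 20%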;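 for inhibition: signal is fraction of cell area covered by stained E-selectin grains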;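 for nuclei count: 100% = median nuclei count of all wells on the same plate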). Conditions: HUVEC TNFalpha-induced E-selectin immunofluorescence imaging, at 2 µM; inhibition: stronger effect = higher value; nuclei count: measured here: cell number, toxicity.
For test [4], the target named is Voltage-gated potassium channel subunit beta-2 (Rattus norvegicus) (UniProt P62483). As to the kind of experiment: KvBeta enzyme negative modulators, primary screen, biochemical, NADPH fluorescence (AID 622;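 active = fluorescence slope higher than the sample average by over 3 SD, cut at about -0.22 in these data, passing the limit was not always enough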;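 note: slope of raw intensity against log time taken from 70 to 1610 s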). The conditions noted are these: recombinant KvBeta, 4-cyanobenzaldehyde reduction, at 10 µM, stronger effect = higher value.
Test [5] has the same target. The test can be described thus: KvBeta positive modulators, primary screen, biochemical, NADPH fluorescence (AID 623;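 active = NADPH fluorescence slope more negative than the mean of all samples by about 3 SD, 99.7% confidence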;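 note: fluorescence intensity change per second fitted from 20 to 320 s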). The conditions noted are these: Recombinant KvBeta, NADPH fluorescence decrease slope, 10 min; at 10 µM; stronger effect = lower value.
For test [6], the target named is Muscarinic acetylcholine receptor M4 (Homo sapiens) (UniProt P08173). The test can be described thus: compounds altering M4/GIRK thallium flux, either direction, primary screen, M4 allosteric agonist project, cell-based, HEK293 M4/GIRK, BTC-AM (AID 625;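 active = fluorescence slope after compound addition differing from the mean of all tested samples at 99.7% confidence, mostly higher but some lower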;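 note: thallium influx through GIRK channels coupled to M4 in HEK293 cells with BTC-AM dye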). Conditions: at 10 µM, actives lie on both sides. A digest of the protocol: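 Material – HEK293 cells with M4 receptor and GIRK channels · Buffer or medium – pH 7.3 thallium assay buffer · Doses – one dose, 10 µM final · Timing – cells overnight at 37 °C, BTC-AM loading 1 h, reads 2 min total · Measured by – kinetic fluorescence with BTC-AM dye · Controls – carbachol and DMSO controls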

A short description of test [7]: inhibitors of Sendai virus-induced IRF3 signaling, primary screen, TLR/RLR signaling modifier project, cell-based, Sendai virus stimulus, luciferase, 10K MLSCN set (AID 602276;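 active = inhibition at or above 50% at 10 µM; inactive = inhibition below 50%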;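 note: firefly luciferase from ISG56 promoter only with Renilla not read in this screen; 0% = Sendai virus plus DMSO and 100% = medium plus DMSO without virus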). Conditions: HEK293 RL24 IRF3 luciferase reporter, at 10 µM, stronger effect = higher value.
Test [8] can be described thus: inhibitors of poly I:C-induced TLR3 signaling, primary screen, cell-based, poly I:C stimulus, luciferase, 10K MLSCN set (AID 602277). The conditions noted are these: HEK293-TLR3 RL24 IRF3 luciferase reporter, at 10 µM, stronger effect = higher value.

Sequence of Voltage-gated potassium channel subunit beta-2 (Rattus norvegicus) (P62483 whole entry, looked up): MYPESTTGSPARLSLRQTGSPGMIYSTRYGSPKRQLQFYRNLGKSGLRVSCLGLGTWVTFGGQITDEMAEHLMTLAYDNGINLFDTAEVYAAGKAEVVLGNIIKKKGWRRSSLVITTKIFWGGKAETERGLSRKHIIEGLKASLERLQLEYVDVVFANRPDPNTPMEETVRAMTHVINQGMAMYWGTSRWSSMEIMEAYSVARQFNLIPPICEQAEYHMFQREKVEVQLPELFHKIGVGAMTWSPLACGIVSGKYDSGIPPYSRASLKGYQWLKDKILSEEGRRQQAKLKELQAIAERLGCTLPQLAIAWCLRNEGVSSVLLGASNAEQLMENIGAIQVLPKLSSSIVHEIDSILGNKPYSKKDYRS
Sequence of Muscarinic acetylcholine receptor M4 (Homo sapiens) (P08173 whole entry, looked up): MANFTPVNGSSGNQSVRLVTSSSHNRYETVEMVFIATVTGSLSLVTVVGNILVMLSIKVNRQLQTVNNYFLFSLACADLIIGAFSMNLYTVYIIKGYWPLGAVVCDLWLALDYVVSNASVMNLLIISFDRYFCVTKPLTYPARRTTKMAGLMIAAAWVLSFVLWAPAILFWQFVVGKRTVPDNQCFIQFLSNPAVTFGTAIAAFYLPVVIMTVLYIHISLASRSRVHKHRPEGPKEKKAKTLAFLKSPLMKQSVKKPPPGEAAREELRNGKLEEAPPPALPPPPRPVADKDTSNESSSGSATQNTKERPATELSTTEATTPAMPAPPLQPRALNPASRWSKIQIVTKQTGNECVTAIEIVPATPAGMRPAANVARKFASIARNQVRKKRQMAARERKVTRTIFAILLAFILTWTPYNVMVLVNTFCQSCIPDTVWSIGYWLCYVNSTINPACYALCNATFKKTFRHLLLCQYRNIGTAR

On to `Cc1cccc(N(C)C(=O)c2cc3cc4ccc(C)cc4nc3o2)c1`, for which the cell count in test [1] turned out to be 214. In addition, the inhibition in test [1] was -0.3% (inactive); in test [3] it was -24.7% (inactive); in test [7], 37.8% (inactive); in test [8], -34.7% (inactive). Besides, in test [2], the inhibition of aggregation is 11.5% (inactive). Also, the figures for the nuclei count in test [2] and in test [3] were 92.4% and 109%, respectively. Besides, the figures for the fluorescence slope in test [4] and in test [6] were -0.396 (inactive) and 0.00523 (inactive), respectively. The NADPH fluorescence slope in test [5] is -2.9e-05 (inactive).
For `Cc1ncoc1C(=O)Nc1cccc(Cl)c1C`, the cell count in test [1] amounted to 540. For the same compound, the inhibition in test [1] is -14.2% (inactive); in test [3], -38.5% (inactive); in test [7] it was -22.6% (inactive); in test [8] it was -46.1% (inactive). Moreover, in test [2], the inhibition of aggregation is 52.7% (active). Also, the nuclei count worked out at 56.4% in test [2] and 116% in test [3]. For the same compound, the fluorescence slope was -0.302 (inactive) in test [4] and 0.00599 (inactive) in test [6]. Also, in test [5], the NADPH fluorescence slope is 8.7e-06 (inactive).
Regarding `COc1ccccc1N1CCN(C(=O)c2ccc(CS(=O)(=O)c3ccccc3OC)o2)CC1`, the cell count in test [1] came to 550. Also, the inhibition in test [1] is -12.7% (inactive); in test [3] it was -68.7% (inactive); in test [7], 6.55% (inactive); in test [8] it was 15.7% (inactive). Also, the inhibition of aggregation in test [2] is -6.3% (inactive). In addition, the nuclei count in test [2] is 110%; in test [3], 113%. The fluorescence slope in test [4] is -0.478 (inactive); in test [6], 0.00677 (inactive). Also, the NADPH fluorescence slope in test [5] was 3.4e-05 (inactive).
With `COc1ccc(-c2noc(CCC(=O)NCCCN3CCC(Cc4ccccc4)CC3)n2)cc1`, the cell count in test [1] came out at 335. In addition, the inhibition in test [1] was 7.8% (inactive); in test [3], -46.3% (inactive); in test [7] it was 3.44% (inactive); in test [8], -1.77% (inactive). For the same compound, the inhibition of aggregation in test [2] was 2% (inactive). In addition, the nuclei count in test [2] came to 94%; in test [3] it was 108%. Also, the fluorescence slope in test [4] was -0.547 (inactive); in test [6] it was 0.00434 (inactive). The NADPH fluorescence slope in test [5] was -2.4e-05 (inactive).
Take `Cc1cc(C)c2oc(=O)cc(CN3CCOCC3)c2c1`: the cell count in test [1] was 647. The inhibition is 2% (inactive) in test [1], -10.1% (inactive) in test [3], 15.5% (inactive) in test [7] and 25.5% (inactive) in test [8]. The inhibition of aggregation in test [2] is 4.4% (inactive). In addition, the nuclei count in test [2] worked out at 87.2%; in test [3] it was 99.8%. Also, the fluorescence slope in test [4] was -0.551 (inactive); in test [6], 0.00519 (inactive). Besides, in test [5], the NADPH fluorescence slope is 2.5e-06 (inactive).
Take `O=C(c1ccc(Cl)c(Cl)c1)N1CCOCC1`: in test [1], the cell count came to 694. Also, the inhibition was -9.1% (inactive) in test [1], 5.6% (inactive) in test [3], 3.81% (inactive) in test [7] and 3.54% (inactive) in test [8]. Besides, the inhibition of aggregation in test [2] was -0.3% (inactive). Moreover, the nuclei count was 107% in test [2] and 105% in test [3]. For the same compound, the fluorescence slope in test [4] was -0.568 (inactive); in test [6], 0.00532 (inactive). Moreover, in test [5], the NADPH fluorescence slope was -2.1e-05 (inactive).
In the case of `c1ccc(-c2n[nH]c3ccccc23)cc1`, the cell count in test [1] was found to be 708. Besides, the inhibition is -3% (inactive) in test [1], -13.1% (inactive) in test [3], -14% (inactive) in test [7] and -30% (inactive) in test [8]. The inhibition of aggregation in test [2] is 13.9% (inactive). Moreover, the nuclei count stood at 116% in test [2] and 106% in test [3]. Further, the fluorescence slope in test [4] was -0.55 (inactive); in test [6], 0.00778 (inactive). Moreover, the NADPH fluorescence slope in test [5] is -5.6e-05 (inactive).
For the compound `Oc1ccc(-c2onc(C(F)(F)F)c2-c2cscn2)c(O)c1`, the cell count in test [1] was found to be 363. The inhibition was -0.5% (inactive) in test [1], -85.6% (inactive) in test [3], 14.9% (inactive) in test [7] and -12.3% (inactive) in test [8]. Besides, the inhibition of aggregation in test [2] was -7% (inactive). Moreover, the nuclei count in test [2] turned out to be 92.7%; in test [3], 116%. Also, the figures for the fluorescence slope in test [4] and in test [6] were -0.573 (inactive) and 0.00657 (inactive), respectively. Besides, in test [5], the NADPH fluorescence slope is -5.1e-05 (inactive).
`COc1ccc(CCNS(=O)(=O)c2ccc3c(c2)OCCO3)cc1`: the cell count in test [1] amounted to 361. For the same compound, the inhibition in test [1] is 4.2% (inactive); in test [3], 33.5% (inactive); in test [7], 14.6% (inactive); in test [8] it was 16.5% (inactive). The inhibition of aggregation in test [2] was 2.3% (inactive). In addition, the nuclei count in test [2] was 102%; in test [3] it was 106%. The fluorescence slope in test [4] is -0.466 (inactive); in test [6], 0.00491 (inactive). The NADPH fluorescence slope in test [5] is -3.5e-05 (inactive).
As for `CSc1cccc(NC(=O)C2CCN(S(C)(=O)=O)CC2)c1`, the cell count in test [1] was determined as 248. Further, the inhibition is 3.5% (inactive) in test [1], -296% (inactive) in test [3], 13.5% (inactive) in test [7] and 13.6% (inactive) in test [8]. Moreover, the inhibition of aggregation in test [2] was 16.4% (inactive). The nuclei count in test [2] amounted to 80.7%; in test [3], 120%. Further, the figures for the fluorescence slope in test [4] and in test [6] were -0.438 (inactive) and 0.00544 (inactive), respectively. Also, the NADPH fluorescence slope in test [5] is 3.2e-05 (inactive).
Turning to `O=C1C2CCCN2C(c2ccc(Cl)cc2)N1c1nccs1` (centres undefined), the cell count in test [1] worked out at 378. In addition, the inhibition in test [1] was -7.5% (inactive); in test [3], 12.8% (inactive); in test [7], 11.3% (inactive); in test [8], 13.5% (inactive). Further, the inhibition of aggregation in test [2] was -18.3% (inactive). Moreover, the nuclei count in test [2] was determined as 99.7%; in test [3] it was 92.8%. The fluorescence slope in test [4] is -0.556 (inactive); in test [6], 0.00531 (inactive). The NADPH fluorescence slope in test [5] is -6e-05 (inactive).
`COc1ccc(NC(=O)Nc2cc(C)ccc2OC)cc1`: the cell count in test [1] was 217. The inhibition in test [1] was 8.3% (inactive); in test [3], -133% (inactive); in test [7] it was -39.1% (inactive); in test [8] it was -80.2% (inactive). In test [2], the inhibition of aggregation is -1.8% (inactive). In addition, the nuclei count worked out at 98.6% in test [2] and 120% in test [3]. Besides, the fluorescence slope was -0.422 (inactive) in test [4] and 0.00547 (inactive) in test [6]. Further, the NADPH fluorescence slope in test [5] was -0.00041 (inactive).
`c1nnc(NC2=NCCCCC2)s1`: the cell count in test [1] came to 630. In addition, the inhibition in test [1] was -18.3% (inactive); in test [3], 33.9% (inactive); in test [7] it was -16.9% (inactive); in test [8], -29.4% (inactive). Also, the inhibition of aggregation in test [2] is 0.1% (inactive). Moreover, the nuclei count was 105% in test [2] and 124% in test [3]. Also, the fluorescence slope in test [4] is -0.346 (inactive); in test [6], 0.00597 (inactive). Also, the NADPH fluorescence slope in test [5] is -1.1e-05 (inactive).
On to `O=c1c2ccccc2cnn1-c1nc2ccccc2s1`, for which, in test [1], the cell count was determined as 480. The inhibition in test [1] was -1% (inactive); in test [3], -33.8% (inactive); in test [7] it was 20.5% (inactive); in test [8], 93.6% (active). In test [2], the inhibition of aggregation is -5.1% (inactive). The values for the nuclei count in test [2] and in test [3] were 98.1% and 117%, respectively. Further, the fluorescence slope was -0.133 (inactive) in test [4] and 0.00555 (inactive) in test [6]. Also, the NADPH fluorescence slope in test [5] was -1.6e-05 (inactive).
